Data reported in ChEMBL document CHEMBL1159325, “Pseudoirroratin A, a new cytotoxic ent-kaurene diterpene from Isodon pseudo-irrorata” (J Nat Prod, 2002).

Key:
Format in all cases: functional, cell-based
Lu1 = assay: Cytotoxicity against human Lu1 cells by MTT assay
Procedure, shortened: (§1)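 Cytotoxicity was run on human cell lines (Lu1, SW626, LNCaP, KB, and the HOG.R5 reporter line derived from parental HOS cells) following a previously established protocol. Camptothecin served as the positive control, and results were expressed as IC50.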

KB = assay: Cytotoxicity against human KB cells by MTT assay; procedure, shortened: as §1
SW626 = assay: Cytotoxicity against human SW626 cells by MTT assay; procedure, shortened: as §1
[1] = Cytotoxicity against human HOG.R5 cells by MTT assay; procedure, shortened: as §1
LNCaP = assay: Cytotoxicity against human LNCAP cells by MTT assay; procedure, shortened: as §1
HOS = assay: Cytotoxicity against human HOS cells by MTT assay

Structure (SMILES) | IC50 (Lu1) [nM] | IC50 (KB) [nM] | IC50 (SW626) [nM] | IC50 [1] [nM] | IC50 (LNCaP) [nM] | IC50 (HOS) [nM]
CC[C@@]1(O)C(=O)OCc2c1cc1n(c2=O)Cc2cc3ccccc3nc2-1 [CAMPTOTHECIN] | 28.7 | 28.7 | 28.7 | 28.7 | 86.1 | 
C=C1C(=O)[C@]23[C@H](O)C[C@@H]4C(C)(C)CCC[C@]45CO[C@](O)(C[C@@H]1[C@H]2O)[C@@H]53 [PSEUDOIRRORATIN A] | 750 | 2590 | 570 |  | 2590 | 1440
